A selection: hits, their analogues and other compounds. The true share with any hit is near 0.75%.
EBNA-1 inh – EBNA-1 DNA-binding inhibitors, primary screen, biochemical, fluorescence polarization; actives 0.34% (n = 300,000); inhibition, % at 14.8 µM; AID 1950, 2009; in the data active means inhibition above about 28%
ARFGAP1 inh – inhibitors of rat ARFGAP1 GAP activity, primary screen, biochemical, fluorescence polarization, GDP tracer. ADP-ribosylation factor GTPase-activating protein 1 (Rattus norvegicus), Q62848. Arfgap1-stimulated ARF1 GTP hydrolysis, GDP FP detection. inhibition, % at 16.5 µM. actives 0.26% (n = 360,000);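 active means inhibition above a per-plate limit, mean inhibition of low control wells plus 3 SD, cut at about 25% in these data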;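 further: 0% = DMSO wells with enzyme and 100% = wells lacking Arfgap1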
Target sequence (Q62848 1-136 limits assumed): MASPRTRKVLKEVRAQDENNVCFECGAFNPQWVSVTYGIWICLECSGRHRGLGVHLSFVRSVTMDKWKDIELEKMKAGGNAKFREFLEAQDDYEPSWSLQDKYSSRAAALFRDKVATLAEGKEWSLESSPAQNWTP
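Material – truncated rat Arfgap1 GAP domain · Buffer or medium – HEPES-based buffer, pH 7.5 · Reagent – human ARF1(Δ1-17)-GTP substrate · Dosing – 16.5 µM single point, 1.26% DMSO · Schedule – GTP hydrolysis reaction 2 h at 25 °C · Technique – GDP detection by fluorescence polarization · Benchmarks – No-Arfgap1 wells (100%) versus DMSO full-reaction wells (0%) · Repeats – single replicate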
ZTA counter – counter-screen for EBNA-1 inhibitors: inhibitors of Epstein-Barr virus ZTA | P03206 | ZTA-DNA binding, fluorescence polarization | inhibition, % at 11 µM | actives 0.15% (n = 320,000) | AID 2234; in the data active means inhibition above about 33%
Target sequence (P03206 whole entry, looked up): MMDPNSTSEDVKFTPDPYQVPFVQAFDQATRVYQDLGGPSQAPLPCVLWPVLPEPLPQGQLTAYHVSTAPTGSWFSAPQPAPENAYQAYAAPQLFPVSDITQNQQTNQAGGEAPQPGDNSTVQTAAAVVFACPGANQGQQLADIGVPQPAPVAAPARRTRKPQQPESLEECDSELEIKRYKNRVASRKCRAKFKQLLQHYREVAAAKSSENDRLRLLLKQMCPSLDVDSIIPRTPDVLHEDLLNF
ASAP1 inh – inhibitors of human ASAP1 ArfGAP activity, primary screen, biochemical, fluorescence polarization | inhibition, % at 16.5 µM | actives 0.19% (n = 360,000) | ASAP1-stimulated ARF1 GTP hydrolysis, GDP FP detection | AID 624377, 2012 | Arf-GAP with SH3 domain, ANK repeat and PH domain-containing protein 1 (Homo sapiens), …; in the data active means inhibition above about 25%;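 further: 0% = vehicle with enzyme and substrate and 100% = no enzyme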
ARFGAP1 inh conf – ARFGAP1 inhibitor hit confirmation, biochemical, fluorescence polarization, triplicate | actives 30% (n = 890) | AID 651608, 2012 | ARFGAP1-stimulated ARF1 GTP hydrolysis, GDP tracer FP | shares compounds with ARFGAP1 inh | inhibition, % at 16.5 µM;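 active means average inhibition over triplicates above the hit cutoff set in the earlier primary screen, cut at about 25% in these data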;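 further: 0% = Arfgap1 plus ARF1-GTP with DMSO and 100% = wells lacking Arfgap1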
* marks the source's active call; other numbers are inactive results; / = no result given; + = active, no number.

SMILES | EBNA-1 inh | ARFGAP1 inh | ZTA counter | ASAP1 inh | ARFGAP1 inh conf
Fc1ccc(-c2ccc3c(n2)CCCN3Cc2ccccc2C(F)(F)F)cc1 | / | 6.7 | / | 16.3 | /
Cc1nc(N2N=C(c3ccc(Cl)cc3)CC2c2ccco2)sc1C(=O)N(C)C (configuration not stated) | 2.1 | 1.2 | -2.8 | 1.6 | /
Cc1ccccc1C(=O)N[C@H](C(=O)N1CCC[C@H]1C(=O)NCCc1ccccc1Cl)C(C)C | / | 2.1 | / | -4.1 | /
O=C(c1ccc2c(c1)C(=O)NC2=O)c1ccc2c(c1)C(=O)NC2=O | / | -0.6 | / | 0.8 | /
Cn1ccc2c(-c3cncc4ccccc34)cc3c(c21)C1CCC3C1 (configuration not stated) | / | 31.8* | / | 0.6 | -2.9
CCOC(=O)Cc1csc(N/C(=N/S(=O)(=O)c2ccc(F)cc2F)c2ccccc2)n1 | 4.7 | + | 8.3 | 13.4 | 4.5
COc1cc2c(cc1OC)C(C)N(C(=O)c1cc3c(s1)-c1ccccc1OC3)CC2 (configuration not stated) | -6.8 | 24.8* | 1.9 | 3.8 | 5.4
O=C(CNC(=O)c1sc2ccccc2c1Cl)NCc1ccccc1 | 7.8 | 16.5 | -4.6 | 1.4 | /
Cc1[nH][nH]c(=O)c1C(c1ccc(-c2ccc(F)cc2)o1)c1c(C)[nH][nH]c1=O | -15.3 | 17.2 | 2.9 | -0.6 | /
Cc1c(C(=O)OCC(=O)N2CC(C)CC(C)C2)oc2ccccc12 (configuration not stated) | -2.8 | 5.0 | -3.9 | -3.0 | /
Clc1cccc(CN2CCN(Cc3ccco3)CC2)c1 | -6.5 | 24.7* | 0.0 | 1.6 | -5.0
COc1ccc(C(=O)C=CNNC(=O)c2ccc(Cl)cc2)cc1 | -3.9 | 26.1* | -10.3 | -7.6 | -0.7
NS(=O)(=O)c1ccc(CCNC(=O)CNS(=O)(=O)c2cccc(Br)c2)cc1 | 8.0 | 28.2* | -2.1 | 2.6 | -2.3
COC(=O)C1=C(C)N(Cc2cccc(C(F)(F)F)c2)C(=NCC2CC2)NC1c1cccc(F)c1 (configuration not stated) | / | 10.8 | / | -5.6 | /
Cc1ccc(Nc2nc(CSc3nnnn3-c3ccccc3)cs2)cc1 | -3.1 | 29.1* | -1.0 | 1.1 | 8.6
COC(=O)[C@]12C[C@H](CC(=O)NCCCCc3ccccc3)C(=O)N(Cc3ccccc3)C1=C[C@H](C1CCCC1)O[C@@H]2C | / | 9.6 | / | -8.3 | /
Cc1nc2ccc(NC(=O)C3CCN(S(=O)(=O)c4cccs4)CC3)cc2s1 | 3.8 | 25.0* | 6.3 | 8.8 | 2.8
Cc1ccc2nc(-c3ccc(SCC(=O)Nc4nnc(C)s4)nc3)[nH]c2c1 | 19.1 | 6.5 | -0.1 | -4.2 | /
Cn1c(CNC(=O)c2ccc(Cl)cc2)nnc1SCC(=O)Nc1sc2c(c1C#N)CCCC2 | 5.2 | -11.5 | 2.6 | -5.8 | /
CCCN(C(=O)C1CCCN(c2ncnc3c2nc2n3CCCCC2)C1)c1ccccc1C (configuration not stated) | / | -13.1 | / | 9.3 | /
Cc1ccc2nc(N/C(=N/S(=O)(=O)c3ccc(F)cc3F)c3ccccc3)sc2c1 | 3.3 | -7.0 | 7.0 | 7.7 | /
Cc1nc2ccc(NC(=O)c3ccc(Cl)c(NC(=O)c4cccs4)c3)cc2s1 | -7.3 | 25.5* | -3.5 | 18.6 | 14.2
O=c1[nH]c(/C=C2\C=Nc3ccccc32)c(O)n1Cc1ccccc1F | -1.5 | 25.0* | 1.0 | 16.4 | 15.5
COc1ccc(NC(=O)Nc2nnc(-c3ccco3)s2)cc1 | 20.5 | 34.9* | 26.6 | 6.0 | -3.5
CN1NC(=O)c2ccccc2NC1=S | / | 7.2 | / | 1.4 | /
SMILES | EBNA-1 inh | ARFGAP1 inh | ZTA counter | ASAP1 inh | ARFGAP1 inh conf
CC(=O)Nc1ccc(OCC(O)Cn2c3ccccc3c3ccccc32)c(C)c1 (configuration not stated) | 0.5 | 25.4* | 0.6 | 16.9 | 25.8*
COC(=O)C1=C(C)N(Cc2cccc(C(F)(F)F)c2)C(=NCc2cc(OC)c(OC)c(OC)c2)NC1CCc1ccccc1 (configuration not stated) | / | 5.1 | / | 8.0 | /
CCCCCCCCN1C(=O)[C@@H](CC(=O)N2CCOCC2)C[C@@]2(C(=O)OC)C1=C[C@H](C(C)(C)C)O[C@@H]2C | / | 8.4 | / | -7.0 | /
COc1ccc2cc(C(=O)Nc3ccc(S(N)(=O)=O)cc3)sc(=O)c2c1OC | 15.2 | 24.7* | 28.5 | 18.4 | 20.9
CC(N=C1NS(=O)(=O)c2ccccc21)C(=O)NCCCc1ccccc1 (configuration not stated) | -13.5 | 8.4 | 0.4 | 13.2 | /
CC1(C)Cc2c(cnn2-c2ccccc2)-c2c1c1ccccc1n2CC(O)CCl (configuration not stated) | 3.9 | 25.8* | -8.2 | 6.9 | 6.8
CCc1ccc(C(C)NC(=O)c2ccc(F)cc2)cc1 (configuration not stated) | -7.6 | 14.6 | -10.2 | 3.8 | /
COc1ccc2oc(C(=O)OCC(=O)N3CC(C)OC(C)C3)c(C)c2c1 (configuration not stated) | -1.8 | 25.3* | 3.2 | 11.4 | 13.1
CO/N=C/c1cccn1-c1nccc(OC)c1C#N | -3.7 | 30.6* | 0.8 | -1.3 | 4.3
O=C(Cc1ccc(NC(=O)C2CCCN(C(=O)c3ccccc3)C2)cc1)Nc1cccc(C(=O)N2CCCCC2)c1 (configuration not stated) | / | -8.2 | / | 6.4 | /
CC(C)N(C(=O)NC(=O)Nc1ccc(S(=O)(=O)N2CCCC2)cc1)S(C)(=O)=O | -8.6 | 36.1* | -12.1 | 17.1 | 13.9
COc1ccccc1CNC(=O)CSc1nc(N)c(C#N)c(-c2cccs2)c1C#N | -1.4 | 42.2* | 11.4 | -11.2 | 30.2*
CCC(C)C(=O)Nc1nc(C)c(-c2csc(Nc3cc(Cl)ccc3OC)n2)s1 (configuration not stated) | -4.4 | 30.6* | -2.3 | 9.9 | 10.0
C[C@@H]1ON(C)[C@H]2C[C@H]3c4[nH]c5c(-c6ccccc6)cccc5c4CCN3C[C@@H]12 | / | 9.9 | / | 4.8 | /
Cc1ccc2c(c1C)NC(C(=O)O)C1CC=CC21 (configuration not stated) | 10.1 | / | 4.6 | / | /
CC(C)[C@H](NS(=O)(=O)c1ccc(F)cc1F)C(=O)N1CCC[C@H]1C(=O)NCc1ccccc1 | / | 8.2 | / | -0.9 | /
COc1ccccc1C(=O)NCCC(=O)Nc1ccc(S(=O)(=O)N2CCCC(C)C2)cc1 (configuration not stated) | / | 28.3* | 4.6 | -0.7 | 3.5
Cc1ccc(NC(=O)OCCN(C)C(=O)Nc2ccc(C)cc2C)c(C)c1 | / | -7.3 | / | 2.7 | /
